Values joined by “and” are separate entries in the source; they are usually repeats but may differ in a detail not shown here. Equal entries are not always repeated.
Tested on: U2OS
Experiment: Multiplex assay against U2OS
Format: toxicity, cell-based
Settings: human, number of replicates 2
Procedure, shortened: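 On a CQ1 microscope at 37°C and 5% CO2, live cells were imaged after compound addition. They had been stained at seeding with Hoechst33342, BioTracker Green Microtubule Cytoskeleton Dye, MitoTracker Red and Annexin V Alexa Fluor 680. CellPathfinder machine-learning gating assigned cells to Hoechst high-intensity objects or normal cells, normal cells to healthy, pyknosed or fragmented nuclei, and pyknosed cells to mitotic or apoptotic. Tubulin, mitochondrial-mass and membrane-permeability phenotypes are per cents of healthy-nucleus cells.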

[1] = 12 h, 1 µM, compound concentration 1 uM
[2] = 12 h, 10 µM, compound concentration 10 uM
[3] = 24 h, 1 µM, compound concentration 1 uM
[4] = 24 h, 10 µM, compound concentration 10 uM
[5] = 48 h, 1 µM, compound concentration 1 uM
[6] = 48 h, 10 µM, compound concentration 10 uM

## COc1cc(Br)c(S(=O)(=O)Nc2ccc(C(F)(F)F)c(O[C@@H]3CCN(C)C3)c2)cc1OC
[1]
  Population Fragmented Nuclei (%): 10% and 4%
  Population Healthy Nuclei (%): 80% and 88%
  Population Hoechst High Intensity Objects (%): 0%
  Population Membrane Permeable-Phenotype (%): 4% and 0%
  Population Mitochondria Different-Phenotype (%): 0%
  Population Mitotic Cells (%): 100% and 46%
  Population Normal (%): 100%
  Population Pyknosed Nuclei (%): 10% and 7%
  Population Tubulin-Different-Phenotype (%): 66% and 89%
[2]
  Population Apoptotic (%): 60% and 78%
  Population Healthy Nuclei (%): 67% and 85%
  Population Hoechst High Intensity Objects (%): 0%
  Population Membrane Permeable-Phenotype (%): 4% and 0%
  Population Mitochondria Different-Phenotype (%): 4% and 0%
  Population Mitotic Cells (%): 40% and 21%
  Population Normal (%): 100%
  Population Pyknosed Nuclei (%): 16% and 10%
  Population Tubulin-Different-Phenotype (%): 66% and 59%
[3]
  Population Apoptotic (%): 66% and 47%
  Population Fragmented Nuclei (%): 7% and 3%
  Population Healthy Nuclei (%): 85% and 88%
  Population Hoechst High Intensity Objects (%): 0%
  Population Membrane Permeable-Phenotype (%): 0% and 3%
  Population Mitochondria Different-Phenotype (%): 0%
  Population Mitotic Cells (%): 33% and 52%
  Population Normal (%): 100%
  Population Pyknosed Nuclei (%): 7%
  Population Tubulin-Different-Phenotype (%): 77% and 87%
[4]
  Population Fragmented Nuclei (%): 8% and 2%
  Population Healthy Nuclei (%): 75% and 85%
  Population Hoechst High Intensity Objects (%): 0%
  Population Membrane Permeable-Phenotype (%): 0% and 2%
  Population Mitochondria Different-Phenotype (%): 3% and 2%
  Population Mitotic Cells (%): 83% and 48%
  Population Normal (%): 100%
  Population Pyknosed Nuclei (%): 16% and 11%
  Population Tubulin-Different-Phenotype (%): 70% and 74%
[5]
  Population Apoptotic (%): 30% and 51%
  Population Healthy Nuclei (%): 69% and 89%
  Population Hoechst High Intensity Objects (%): 0%
  Population Membrane Permeable-Phenotype (%): 0% and 1%
  Population Mitochondria Different-Phenotype (%): 0%
  Population Mitotic Cells (%): 69% and 48%
  Population Normal (%): 100% and 99%
  Population Pyknosed Nuclei (%): 14% and 7%
  Population Tubulin-Different-Phenotype (%): 79% and 91%
[6]
  Population Apoptotic (%): 57% and 61%
  Population Fragmented Nuclei (%): 9% and 1%
  Population Healthy Nuclei (%): 79% and 91%
  Population Hoechst High Intensity Objects (%): 0%
  Population Membrane Permeable-Phenotype (%): 9% and 1%
  Population Mitochondria Different-Phenotype (%): 5% and 0%
  Population Mitotic Cells (%): 42% and 38%
  Population Normal (%): 100%
  Population Pyknosed Nuclei (%): 10% and 6%
  Population Tubulin-Different-Phenotype (%): 92% and 81%

## O=C(NCc1ccc(F)cc1)N1CCN2C(=O)OC(c3ccccc3)(c3ccccc3)C2C1 (stereo unspecified)
[1]
  Population Apoptotic (%): 80% and 46%
  Population Fragmented Nuclei (%): 11% and 2%
  Population Healthy Nuclei (%): 69% and 86%
  Population Hoechst High Intensity Objects (%): 3% and 0%
  Population Membrane Permeable-Phenotype (%): 0% and 3%
  Population Mitochondria Different-Phenotype (%): 0% and 1%
  Population Mitotic Cells (%): 20% and 53%
  Population Normal (%): 96% and 100%
  Population Pyknosed Nuclei (%): 19% and 10%
  Population Tubulin-Different-Phenotype (%): 61% and 62%
[2]
  Population Apoptotic (%): 62% and 43%
  Population Fragmented Nuclei (%): 7% and 4%
  Population Healthy Nuclei (%): 71% and 86%
  Population Hoechst High Intensity Objects (%): 0%
  Population Membrane Permeable-Phenotype (%): 22% and 24%
  Population Mitochondria Different-Phenotype (%): 22% and 17%
  Population Mitotic Cells (%): 37% and 56%
  Population Normal (%): 100% and 99%
  Population Pyknosed Nuclei (%): 21% and 9%
  Population Tubulin-Different-Phenotype (%): 88% and 60%
[3]
  Population Apoptotic (%): 47% and 81%
  Population Fragmented Nuclei (%): 2% and 8%
  Population Healthy Nuclei (%): 88% and 58%
  Population Hoechst High Intensity Objects (%): 0% and 2%
  Population Membrane Permeable-Phenotype (%): 2% and 5%
  Population Mitochondria Different-Phenotype (%): 0%
  Population Mitotic Cells (%): 52% and 18%
  Population Normal (%): 100% and 97%
  Population Tubulin-Different-Phenotype (%): 72% and 45%
[4]
  Population Apoptotic (%): 75% and 72%
  Population Fragmented Nuclei (%): 2% and 6%
  Population Healthy Nuclei (%): 64% and 78%
  Population Hoechst High Intensity Objects (%): 0%
  Population Membrane Permeable-Phenotype (%): 37% and 16%
  Population Mitochondria Different-Phenotype (%): 45% and 36%
  Population Mitotic Cells (%): 25% and 28%
  Population Normal (%): 100%
  Population Pyknosed Nuclei (%): 32% and 15%
  Population Tubulin-Different-Phenotype (%): 83% and 53%
[5]
  Population Apoptotic (%): 37% and 90%
  Population Healthy Nuclei (%): 90% and 62%
  Population Hoechst High Intensity Objects (%): 0% and 1%
  Population Membrane Permeable-Phenotype (%): 1% and 9%
  Population Mitochondria Different-Phenotype (%): 0%
  Population Normal (%): 100% and 98%
  Population Pyknosed Nuclei (%): 6% and 18%
  Population Tubulin-Different-Phenotype (%): 86% and 48%
[6]
  Population Apoptotic (%): 75% and 73%
  Population Fragmented Nuclei (%): 7% and 5%
  Population Healthy Nuclei (%): 57% and 75%
  Population Hoechst High Intensity Objects (%): 0%
  Population Membrane Permeable-Phenotype (%): 12% and 20%
  Population Mitochondria Different-Phenotype (%): 37% and 19%
  Population Mitotic Cells (%): 25% and 26%
  Population Normal (%): 100%
  Population Pyknosed Nuclei (%): 35% and 18%
  Population Tubulin-Different-Phenotype (%): 68% and 42%

## CS(=O)(=O)c1ccc(C(=O)Nc2cccc(COc3ccc(Br)cc3CN3CC[C@@H](O)C3)c2)c(Cl)c1.O=CO
[1]
  Population Apoptotic (%): 60% and 71%
  Population Healthy Nuclei (%): 80%
  Population Hoechst High Intensity Objects (%): 0%
  Population Mitotic Cells (%): 40% and 28%
  Population Normal (%): 100%
  Population Pyknosed Nuclei (%): 9%
[2]
  Population Apoptotic (%): 55% and 54%
  Population Healthy Nuclei (%): 65% and 80%
  Population Hoechst High Intensity Objects (%): 0%
  Population Mitotic Cells (%): 44% and 45%
  Population Normal (%): 100%
  Population Pyknosed Nuclei (%): 20% and 15%
[3]
  Population Apoptotic (%): 54% and 59%
  Population Healthy Nuclei (%): 59% and 86%
  Population Hoechst High Intensity Objects (%): 0%
  Population Mitotic Cells (%): 45% and 40%
  Population Normal (%): 100%
[4]
  Population Apoptotic (%): 60% and 72%
  Population Healthy Nuclei (%): 59% and 65%
  Population Hoechst High Intensity Objects (%): 0%
  Population Mitotic Cells (%): 40% and 27%
  Population Normal (%): 100%
  Population Pyknosed Nuclei (%): 31%
[5]
  Population Apoptotic (%): 60% and 87%
  Population Healthy Nuclei (%): 64% and 82%
  Population Hoechst High Intensity Objects (%): 0%
  Population Normal (%): 100%
  Population Pyknosed Nuclei (%): 15%
[6]
  Population Apoptotic (%): 76% and 88%
  Population Healthy Nuclei (%): 47% and 57%
  Population Hoechst High Intensity Objects (%): 0% and 1%
  Population Mitotic Cells (%): 23% and 11%
  Population Normal (%): 100%
  Population Pyknosed Nuclei (%): 33%

## C[C@@H](Oc1cc(-n2cnc3ccc(OC4CCN(C)CC4)cc32)sc1C(N)=O)c1ccccc1Cl [GSK-579289A]
[1]
  Population Apoptotic (%): 100% and 47%
  Population Fragmented Nuclei (%): 4% and 6%
  Population Healthy Nuclei (%): 78%
  Population Hoechst High Intensity Objects (%): 0%
  Population Membrane Permeable-Phenotype (%): 24% and 17%
  Population Normal (%): 100% and 99%
  Population Pyknosed Nuclei (%): 16% and 15%
  Population Tubulin-Different-Phenotype (%): 33% and 43%
[2]
  Population Apoptotic (%): 78% and 61%
  Population Fragmented Nuclei (%): 9% and 23%
  Population Healthy Nuclei (%): 64% and 47%
  Population Hoechst High Intensity Objects (%): 2% and 0%
  Population Membrane Permeable-Phenotype (%): 55% and 27%
  Population Mitochondria Different-Phenotype (%): 69% and 72%
  Population Mitotic Cells (%): 22% and 38%
  Population Normal (%): 97% and 100%
  Population Pyknosed Nuclei (%): 26% and 28%
  Population Tubulin-Different-Phenotype (%): 97% and 95%
[3]
  Population Apoptotic (%): 100% and 78%
  Population Fragmented Nuclei (%): 9% and 4%
  Population Healthy Nuclei (%): 84% and 76%
  Population Hoechst High Intensity Objects (%): 0%
  Population Membrane Permeable-Phenotype (%): 14% and 23%
  Population Mitotic Cells (%): 0% and 21%
  Population Normal (%): 100% and 99%
  Population Pyknosed Nuclei (%): 6% and 18%
  Population Tubulin-Different-Phenotype (%): 33% and 46%
[4]
  Population Apoptotic (%): 78% and 81%
  Population Fragmented Nuclei (%): 8% and 5%
  Population Healthy Nuclei (%): 41% and 52%
  Population Hoechst High Intensity Objects (%): 4% and 0%
  Population Membrane Permeable-Phenotype (%): 52% and 83%
  Population Mitochondria Different-Phenotype (%): 84% and 67%
  Population Mitotic Cells (%): 21% and 18%
  Population Normal (%): 95% and 99%
  Population Pyknosed Nuclei (%): 50% and 41%
  Population Tubulin-Different-Phenotype (%): 100% and 98%
[5]
  Population Apoptotic (%): 95% and 75%
  Population Healthy Nuclei (%): 60% and 55%
  Population Hoechst High Intensity Objects (%): 0%
  Population Membrane Permeable-Phenotype (%): 33% and 19%
  Population Normal (%): 100%
  Population Pyknosed Nuclei (%): 31% and 21%
  Population Tubulin-Different-Phenotype (%): 56% and 38%
[6]
  Population Apoptotic (%): 100% and 95%
  Population Fragmented Nuclei (%): 9% and 12%
  Population Healthy Nuclei (%): 19% and 12%
  Population Hoechst High Intensity Objects (%): 4%
  Population Membrane Permeable-Phenotype (%): 100% and 95%
  Population Mitochondria Different-Phenotype (%): 50% and 70%
  Population Mitotic Cells (%): 0% and 4%
  Population Normal (%): 95%
  Population Pyknosed Nuclei (%): 70% and 74%
  Population Tubulin-Different-Phenotype (%): 100% and 95%
